Measurements gathered from unrelated publications.
Each line is one published result; the experiments were not run side by side.

Compound | target or system | test | test system | setting | endpoint | result
CC(C)C[C@@H]1NC(=O)CNC(=O)[C@H](CC(N)=O)NC(=O)[C@H](CCCNC(=N)N)NC(=O)[C@H]([C@@H](C)O)NC(=O)[C@@H]2CSSC[C@@H]3NC(=O)[C@H]([C@@H](C)O)NC(=O)CNC(=O)CNC(=O)[C@H](C(C)C)NC(=O)[C@@H]4CSSC[C@H](NC(=O)[C@H](CCCCN)NC(=O)[C@H](CSSC[C@H](NC(=O)[C@H](C(C)C)NC(=O)[C@@H]5CCCN5C1=O)C(=O)NCC(=O)N[C@@H](CCC(=O)O)C(=O)N[C@@H]([C@@H](C)O)C(=O)N4)NC(=O)CNC(=O)[C@@H]1CCCN1C(=O)[C@H]([C@@H](C)O)NC(=O)[C@H](CC(N)=O)NC3=O)C(=O)N[C@@H](CO)C(=O)N[C@@H](Cc1c[nH]c3ccccc13)C(=O)N1CCC[C@H]1C(=O)N[C@@H](C(C)C)C(=O)N2 | Sf9 | cell growth or viability, MTT |  | 24 h | IC50 | 2600 nM
OC(c1cc(C(F)(F)F)nc2c(C(F)(F)F)cccc12)C1CCCCN1 (centres unmarked) | Plasmodium falciparum | parasite growth, SYBR Green | W2 | 48 h, drug-resistant strain, blood stage | IC50 | 20.7 nM
Cn1cc2c3c1C(=O)C(NCCc1ccc(O)cc1)=CC3=[N+](C)CC2 | Plasmodium falciparum | parasite growth, SYBR Green | 3D7 | blood stage | IC50 | 43.7 nM
CCCCCNCC(O)c1cc(Cl)cc2c1-c1ccc(Cl)cc1C2 (racemic) | Plasmodium falciparum | parasite growth, SYBR Green | W2 | 48 h, drug-resistant strain, blood stage | IC50 | 8.7 nM
Cn1cc2c3c1C(=O)C(N)=CC3=NCC2 | Plasmodium falciparum | parasite growth, SYBR Green | 3D7 | blood stage | IC50 | 3300 nM
CC(C)C[C@@H]1NC(=O)[C@H](CC(N)=O)NC(=O)[C@H](CCCNC(=N)N)NC(=O)[C@H]([C@@H](C)O)NC(=O)[C@@H]2CSSC[C@@H]3NC(=O)[C@H]([C@@H](C)O)NC(=O)CNC(=O)CNC(=O)[C@H](C(C)C)NC(=O)[C@@H]4CSSC[C@H](NC(=O)[C@H]([C@@H](C)O)NC(=O)[C@H](CSSC[C@H](NC(=O)[C@H](C(C)C)NC(=O)[C@@H]5CCCN5C(=O)[C@H](CC(C)C)NC1=O)C(=O)NCC(=O)N[C@@H](CCC(=O)O)C(=O)N[C@@H]([C@@H](C)O)C(=O)N4)NC(=O)CNC(=O)[C@@H]1CCCN1C(=O)[C@H]([C@@H](C)O)NC(=O)[C@H](CC(N)=O)NC3=O)C(=O)N[C@@H](CO)C(=O)N[C@@H](Cc1c[nH]c3ccccc13)C(=O)N1CCC[C@H]1C(=O)N[C@@H](C(C)C)C(=O)N2 | Sf9 | cell growth or viability, MTT |  | 24 h | IC50 | 1800 nM
C[N+]1=C2C=C(NCCc3ccc(O)cc3)C(=O)c3[nH]cc(c32)CC1 | Plasmodium falciparum | parasite growth, SYBR Green | 3D7 | blood stage | IC50 | 18.8 nM
N.N.[Cl][Pt][Cl] | NCI-H460 | cell growth or viability, MTT |  |  | IC50 | 7550 nM
O[C@@H](CN[C@@H](COCC1CC1)Cc1ccccc1)c1cc(Cl)cc2c1-c1ccc(Cl)cc1C2 | Plasmodium falciparum | parasite growth, SYBR Green | W2 | 48 h, drug-resistant strain, blood stage | IC50 | 5.4 nM
CC(C)C[C@@H]1NC(=O)[C@H](CC(N)=O)NC(=O)[C@H](CCCNC(=N)N)NC(=O)[C@H]([C@@H](C)O)NC(=O)[C@@H]2CSSC[C@@H]3NC(=O)[C@H]([C@@H](C)O)NC(=O)CNC(=O)CNC(=O)[C@H](C(C)C)NC(=O)[C@@H]4CSSC[C@H](NC(=O)[C@H](CCCCN)NC(=O)[C@H](CSSC[C@H](NC(=O)[C@H](C(C)C)NC(=O)[C@@H]5CCCN5C(=O)[C@H](CC(C)C)NC1=O)C(=O)NCC(=O)N[C@@H](CCC(=O)O)C(=O)N[C@@H]([C@@H](C)O)C(=O)N4)NC(=O)CNC(=O)[C@@H]1CCCN1C(=O)[C@H]([C@@H](C)O)NC(=O)[C@H](CC(N)=O)NC3=O)C(=O)N[C@@H](CO)C(=O)N[C@@H](Cc1c[nH]c3ccccc13)C(=O)N1CCC[C@H]1C(=O)N[C@@H](C(C)C)C(=O)N2 | Sf9 | cell growth or viability, MTT |  | 24 h | IC50 | 1800 nM
Cc1c2ccncc2c(C)c2c1[nH]c1ccccc12 | NCI-H460 | cell growth or viability, SRB |  | 72 h | GI50 | 4100 nM
